Reference: publication PMC2687631 (Yonsei Medical Journal, 2006)

Assays:
mice = conditions: cited from earlier work
hPTH/PTHrp receptor = conditions: LLC-PK cells stably expressing a high level of the hPTH/PTHrp receptor; cited from earlier work
animals and humans = conditions: cited from earlier work
ovariectomized rat model = experiment: Femoral length and cross-sectional diameter at mid-diaphysis; type: in vivo, Sprague-Dawley rats; conditions: ovx rats, subcutaneous for 5 weeks; p<0.05 vs. OVX
Procedure, shortened: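 Female Sprague-Dawley rats were ovariectomized at 10 weeks (sham group unoperated), left untreated for 4 weeks, then dosed daily s.c. for 5 weeks with test compound (30 nM/kg), rhPTH(1-84) (8 nM/kg) or 0.9% saline vehicle, seven per group. Left femur length (greater trochanter to intercondylar fossa) and mid-diaphysis AP/ML diameters measured by digital caliper. Means and SD; ANOVA with Bonferroni.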

PTH (1-31): PTH (1-31) fragment
Potency in stimulating bone resorption parameters vs PTH (1-34) (mice): less potent | Potency on bone formation vs PTH (1-34) (mice): as potent as PTH (1-34)

PTH (1-14): N-terminal fragment 1-14 of parathyroid hormone (SVSEIQLMHNLGKH; Parathyroid hormone; UniProt P01270 32-45, looked up, fragment)
cAMP formation relative to PTH (1-34) (hPTH/PTHrp receptor): about 10^-3 folds

B1: PTH: parathyroid hormone, low dose, intermittently administered (protein, UniProt P01270 32-115, looked up)
Parathyroid hormone: SVSEIQLMHNLGKHLNSMERVEWLRKKLQDVHNFVALGAPLAPRDAGSQRPRKKEDNVLVESHEKSLGEADKADVNVLTKAKSQ
modifications: Parathyroid hormone
Anabolic effect / bone mass (in words) (animals and humans): significant increase in bone mass

B2: rhPTH (1-84): recombinant human PTH (1-84), donated by the Mogam Biotechnology Research Institute (protein, UniProt P01270 32-115, looked up)
Parathyroid hormone: B1 Parathyroid hormone
modifications: Parathyroid hormone
Femoral length (in words) (ovariectomized rat model): significantly increased length
